From ChEMBL document CHEMBL1125724, “Potential anti-AIDS agents. Synthesis and antiviral activity of naphthalenesulfonic acid derivatives against HIV-1 and HIV-2” (1991) come the findings set out here.

In brackets after ≈: the same amount, converted by molar mass.

Experiment [1] deals with Human immunodeficiency virus type 1 reverse transcriptase (Human immunodeficiency virus 1) (UniProt Q72547). As to the kind of experiment: Compound tested for % inhibition of cell-free HIV-1 Reverse Transcriptase at a concentration of 4 uM. The method in brief:
(§1)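 HIV-1 RT came from disrupted, partially purified, concentrated virions. Reaction ran 30 min at 37 °C in 50 mM Tris-HCl pH 8.4 with 2 mM DTT, 100 mM KCl, 10 mM MgCl2, 0.1% Triton X-100, [methyl-3H]dTTP (1 µCi, 30 Ci/mmol), poly(rA)·oligo(dT) template and compound. It was stopped with 5% TCA, and precipitate was filter-collected and scintillation-counted. Variation was at most 10%.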

Experiment [2] concerns MT4. Briefly: Compound was evaluated for inhibitory effect against MT-4 cells of HIV-1 at a concentration of 20(20.2) ug/mL (uM). The experiment is classed as functional, Homo sapiens. The method in brief:
(§2)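 HIV-1 (HTLV-III_B) infected MT-4 cells at multiplicity of infection 0.02, incubated with a range of compound concentrations for 4 days. Viable cells counted by MTT method. Per-concentration inhibition of virus-induced cytopathogenicity; values are means of two separate experiments.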

Experiment [3] relates to MT4. As to the kind of experiment: Compound was evaluated for inhibitory effect against MT-4 cells of HIV-1 at a concentration of 100(101) ug/mL (uM). It counts as functional, Homo sapiens. The procedure, abridged: as §2
Experiment [4] has as its system MT4. As to the kind of experiment: Compound was evaluated for inhibitory effect against MT-4 cells of HIV-1 at a concentration of 4(4) ug/mL (uM). It counts as functional, Homo sapiens. The method in brief: as §2
Experiment [5] deals with Human immunodeficiency virus type 1 reverse transcriptase (Human immunodeficiency virus 1) (UniProt Q72547). Briefly: Compound tested for % inhibition of cell-free HIV-1 Reverse Transcriptase at a concentration of 505 uM. The method in brief: as §1
For experiment [6], the system named is MT4. As to the kind of experiment: Cell viability at a concentration of 0.8(0.8) ug/mL (uM). It counts as functional, Homo sapiens.
For experiment [7], the target named is Human immunodeficiency virus type 1 reverse transcriptase (Human immunodeficiency virus 1) (UniProt Q72547). As to the kind of experiment: Inhibitory dose at a concentration 505 uM cell-free HIV-1 Reverse Transcriptase. The procedure, abridged:
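HIV-1 RT from disrupted, partially purified and concentrated virions. 37 °C for 30 min in 50 mM Tris-HCl pH 8.4, 2 mM DTT, 100 mM KCl, 10 mM MgCl₂, 0.1% Triton X-100, 1 µCi [methyl-³H]dTTP, 0.01 unit poly(rA)·oligo(dT). Stopped with 5% TCA; precipitate collected on glass-fiber filters and counted by scintillation. Means of two experiments; variation ≤10%.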

Experiment [8] has the same target. Briefly: Compound tested for % inhibition of cell-free HIV-1 Reverse Transcriptase at a concentration of 20.2 uM. The procedure, abridged: as §1
Experiment [9] concerns MT4. As to the kind of experiment: Compound tested for its inhibition of HIV-2 induced cytopathogenicity in MT-4 cells. The experiment is classed as functional. The settings on record: Homo sapiens, read-out: ED50 (the source's name). The method in brief:
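MT-4 cells infected with HIV-2 (ROD) at MOI 0.02 and incubated 4 days with a range of compound concentrations. Viable cells were counted by MTT. ED50 is the dose giving 50% inhibition of virus-induced cytopathogenicity, given as the mean of two separate experiments.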

The subject of experiment [10] is MT4. As to the kind of experiment: Compound tested for its ability to reduce viability of mock-infected MT-4 cells. It counts as functional. The settings on record: Homo sapiens, read-out: CD50 (the source's name). The method in brief:
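Mock-infected MT-4 cells were incubated 4 days with a range of compound concentrations, and viability was read by MTT. CD50 is the 50% cytotoxic dose from reduced viability, given as the mean of two separate experiments.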

In experiment [11] the test system is MT4. Briefly: Compound was evaluated for inhibitory effect against MT-4 cells of HIV-2 at a concentration of 0.8(0.8) ug/mL (uM). It counts as functional, Homo sapiens. The method in brief: (§3)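 HIV-2 (ROD strain) infected MT-4 cells at multiplicity of infection 0.02, incubated with a range of compound concentrations for 4 days. Viable cells counted by MTT method. Per-concentration inhibition of virus-induced cytopathogenicity; values are means of two separate experiments.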

The subject of experiment [12] is MT4. As to the kind of experiment: Compound was evaluated for inhibitory effect against MT-4 cells of HIV-2 at a concentration of 4(4) ug/mL (uM). It counts as functional, Homo sapiens. The method in brief: as §3
In experiment [13] the test system is MT4. Briefly: Compound was evaluated for inhibitory effect against MT-4 cells of HIV-2 at a concentration of 100(101) ug/mL (uM). It counts as functional, Homo sapiens. The procedure, abridged:
as §3

Experiment [14] has as its target Human immunodeficiency virus type 1 protease (Human immunodeficiency virus 1) (UniProt Q72874). As to the kind of experiment: Compound tested for % inhibition of giant cell formation at a concentration of 101 uM. The procedure, abridged: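 MOLT-4 cells were co-cultured 24 h with an equal number of HUT-78/HTLV-III_B cells in the presence of compound. Giant (syncytial) cells were counted microscopically and inhibition of giant cell formation was scored.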

In experiment [15] the test system is MT4. Briefly: Cell viability at a concentration of 4(4) ug/mL (uM). It counts as functional, Homo sapiens.
Experiment [16] relates to MT4. As to the kind of experiment: Cell viability at a concentration of 20(20.2) ug/mL (uM). The experiment is classed as functional, Homo sapiens.
For experiment [17], the system named is MT4. Briefly: Compound was evaluated for inhibitory effect against MT-4 cells of HIV-2 at a concentration of 20(20.2) ug/mL (uM). The experiment is classed as functional, Homo sapiens. The method in brief:
as §3

The test system of experiment [18] is MT4. As to the kind of experiment: Compound was evaluated for inhibitory effect against MT-4 cells of HIV-1 at a concentration of 0.8(0.8) ug/mL (uM). The experiment is classed as functional, Homo sapiens. The procedure, abridged:
as §2

Experiment [19] relates to MT4. As to the kind of experiment: Compound tested for its inhibition of HIV-1 induced cytopathogenicity in MT-4 cells. The experiment is classed as functional. The settings on record: Homo sapiens, read-out: ED50 (the source's name). The method in brief:
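MT-4 cells infected with HIV-1 (HTLV-III_B) at MOI 0.02 and incubated 4 days with a range of compound concentrations. Viable cells were counted by MTT. ED50 is the 50% antiviral dose from inhibition of virus-induced cytopathogenicity, given as the mean of two separate experiments.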
For orientation: Protection from cytopathic effect is a common read-out in antiviral testing.

Experiment [20] relates to MT4. Briefly: Cell viability at a concentration of 100(1.1) ug/mL (uM). The experiment is classed as functional, Homo sapiens.
Experiment [21] addresses Human immunodeficiency virus type 1 reverse transcriptase (Human immunodeficiency virus 1) (UniProt Q72547). The settings on record: 33.4 uM.
The subject of experiment [22] is MT4. Briefly: Compound was evaluated for inhibitory effect against MT-4 cells of HIV-1 at a concentration of 4(6.7) ug/mL (uM). It counts as functional, Homo sapiens. The procedure, abridged: as §2
Experiment [23] relates to MT4. Briefly: Cell viability at a concentration of 20(33.4) ug/mL (uM). The experiment is classed as functional, Homo sapiens.
Experiment [24] deals with MT4. Briefly: Compound was evaluated for inhibitory effect against MT-4 cells of HIV-1 at a concentration of 100(167) ug/mL (uM). The experiment is classed as functional, Homo sapiens. The procedure, abridged: as §2
Experiment [25] concerns MT4. Briefly: Cell viability at a concentration of 4(6.7) ug/mL (uM). It counts as functional, Homo sapiens.
The subject of experiment [26] is MT4. Briefly: Compound was evaluated for inhibitory effect against MT-4 cells of HIV-2 at a concentration of 20(33.4) ug/mL (uM). It counts as functional, Homo sapiens. The procedure, abridged:
as §3

Experiment [27] deals with Human immunodeficiency virus type 1 reverse transcriptase (Human immunodeficiency virus 1) (UniProt Q72547).
The test system of experiment [28] is MT4. As to the kind of experiment: Cell viability at a concentration of 100(167) ug/mL (uM). It counts as functional, Homo sapiens.
Experiment [29] relates to MT4. As to the kind of experiment: Compound was evaluated for inhibitory effect against MT-4 cells of HIV-2 at a concentration of 0.8(1.3) ug/mL (uM). The experiment is classed as functional, Homo sapiens. The method in brief:
as §3

Experiment [30] concerns MT4. As to the kind of experiment: Compound was evaluated for inhibitory effect against MT-4 cells of HIV-2 at a concentration of 100(167) ug/mL (uM). It counts as functional, Homo sapiens. The method in brief: as §3
For experiment [31], the target named is Human immunodeficiency virus type 1 reverse transcriptase (Human immunodeficiency virus 1) (UniProt Q72547). The settings on record: 6.7 uM.
The test system of experiment [32] is MT4. As to the kind of experiment: Compound was evaluated for inhibitory effect against MT-4 cells of HIV-2 at a concentration of 4(6.7) ug/mL (uM). The experiment is classed as functional, Homo sapiens. The procedure, abridged: as §3
Experiment [33] deals with MT4. Briefly: Cell viability at a concentration of 0.8(1.3) ug/mL (uM). The experiment is classed as functional, Homo sapiens.
Experiment [34] has as its system MT4. Briefly: Compound was evaluated for inhibitory effect against MT-4 cells of HIV-1 at a concentration of 0.8(1.3) ug/mL (uM). The experiment is classed as functional, Homo sapiens. The method in brief:
as §2

In experiment [35] the test system is MT4. Briefly: Compound was evaluated for inhibitory effect against MT-4 cells of HIV-1 at a concentration of 20(33.4) ug/mL (uM). The experiment is classed as functional, Homo sapiens. The method in brief:
as §2

One may read the inhibition as the percentage by which the read-out fell short of the control. Higher therefore signals a strong effect. For orientation: Inhibition means how much of the control response was suppressed.

Turning to `O=S(=O)([O-])c1cc(NS(=O)(=O)c2ccc(-c3ccc(S(=O)(=O)Nc4cc(S(=O)(=O)[O-])c5cccc(S(=O)(=O)[O-])c5c4)cc3)cc2)cc2c(S(=O)(=O)[O-])cccc12.[Na+].[Na+].[Na+].[Na+]`, the inhibition in experiment [1] turned out to be 0%; in experiment [5] it was 100%; in experiment [8], 0%; in experiment [14], 100%. Further, the Inhibition in the experiment with MT4 [2] is reported as 8%; in the experiment with MT4 [3] it was 100%; with MT4 [4], 1%; in the experiment on MT4 [11], 0%; in the experiment on MT4 [12], 1%; in the experiment on MT4 [13] it was 94%. Besides, the Inhibition is listed as 9% in the experiment on MT4 [17] and 0% in the experiment on MT4 [18]. Also, the Cell viability amounted to 1 in the experiment with MT4 [6], 0 with MT4 [15], 0 in the experiment on MT4 [16] and 0 in the experiment with MT4 [20]. In addition, in experiment [7], the ID50 is 370 µg/mL. Besides, the EC50 in the experiment on MT4 [9] was found to be 43 µg/mL; in the experiment on MT4 [19], 42 µg/mL. In addition, the CC50 in the experiment with MT4 [10] was more than 100 µg/mL.
For the compound `CCCCCCCCCCCCCCCC(=O)Nc1cc(S(=O)(=O)O)cc2cc(S(=O)(=O)O)cc(O)c12`, the figures for the inhibition in experiment [21] and in experiment [31] were 4% and 9%, respectively. For the same compound, the Inhibition in the experiment on MT4 [22] was 0%; with MT4 [24], 100%; with MT4 [26], 12%; in the experiment on MT4 [29] it was 6%; in the experiment on MT4 [30], 100%; with MT4 [32] it was 3%. The Inhibition in the experiment with MT4 [34] was 5%; in the experiment with MT4 [35], 7%. Further, the Cell viability in the experiment on MT4 [23] is 1; with MT4 [25], 0; in the experiment with MT4 [28], 0; in the experiment with MT4 [33], 0. The figures for the EC50 with MT4 [9] and in the experiment with MT4 [19] were 40 µg/mL (≈ 71.7 µM) and 42 µg/mL (≈ 75.3 µM), respectively. Besides, the CC50 with MT4 [10] is more than 100 µg/mL. In addition, in experiment [27], the ID50 is 50 µg/mL (≈ 89.6 µM).
